Key:
[1] = target: T1, Integrin alpha-4/beta-7 (Homo sapiens) (UniProt P13612+P26010); settings: at 4 µg/mL
[2] = Drug level in BALB/c mouse serum at 10 mg/kg, po after 15 mins; type: ADME, organism-based; design: dose 10 mg/kg, route oral; settings: read-out: Drug uptake
How it was run: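 Serum (final 0.01-10%) assayed in the VLA-4/VCAM-1 binding assay, and concentration estimated from a calibration curve of compound spiked into untreated mouse serum.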

[3] = Oral bioavailability in rat; settings: in vivo
[4] = Volume of distribution at steady state in Sprague-Dawley rat at 10 mg/kg, iv; type: ADME, organism-based; design: dose 10 mg/kg, route intravenous; settings: in vivo, read-out: Vdss
[5] = Clearance in Sprague-Dawley rat at 10 mg/kg, iv; type: ADME, organism-based; design: dose 10 mg/kg, route intravenous; settings: in vivo
[6] = Half life in Sprague-Dawley rat at 10 mg/kg, iv; type: ADME, organism-based; design: dose 10 mg/kg, route intravenous; settings: in vivo
in vivo = settings: rat, plasma
Integrin alpha-4/beta-1 [7] = target: T2, Integrin alpha-4/beta-1 (Homo sapiens, UniProt P05556+P13612); experiment: Inhibition of europium labeled human VCAM1/Fc chimera binding to human VLA-4 alpha-4-beta-1 expressed in Chinese hamster 4B4 cells in presence of 3% HSA by fluorimetric assay; type: cell-based
How it was run: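 CHO-K1 4B4 cells transfected with human α4 and β1, plated at 3 × 10⁵ cells/mL and cultured 2 days, washed with HEPES pH 7.5 buffer containing Ca, Mg, Mn. Compound plus Eu-labeled human VCAM-1/Fc (final 1 nM), with or without human serum albumin, 60 min at room temperature; washed, Eu time-resolved fluorescence read; duplicates.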

[8] = Protein binding in plasma
Integrin alpha-4/beta-1 [9] = target: T2, Integrin alpha-4/beta-1; experiment: Inhibition of europium labeled human VCAM1/Fc chimera binding to human VLA-4 alpha-4-beta-1 expressed in Chinese hamster 4B4 cells by fluorimetric assay; type: cell-based
Mus musculus [10] = experiment: Antiinflammatory activity in Ascaris suum antigen-induced BALB/c AnNCrj mouse asthma model assessed as inhibition of eosinophil infiltration in BAL fluid at 5 mg.kg, po bid administered 15 mins before and 8, 24 and 32 hrs after antigen challenge measured 48 hrs after antigen challenge; type: functional
How it was run: (§1)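 Female BALB/c AnNCrj mice given cyclophosphamide 150 mg/kg po (day 0), sensitized ip with Ascaris suum extract plus alum on days 2 and 14, challenged intratracheally day 22. Compound in 0.5% MC/0.03% Tween 80 po 15 min before and 8, 24, 32 h after challenge; BAL at 48 h, eosinophils from total count times Wright-stained differential.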

[11] = Cmax in Sprague-Dawley rat at 1 mg/kg, po; type: ADME, organism-based; design: dose 1 mg/kg, route oral; settings: in vivo
How it was run: (§2)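 Male Sprague-Dawley rats (7 weeks), fasted 18 h, four per group. 1 mg/kg oral in 0.5% MC or iv in saline, each with 3 equiv NaOH. Plasma drawn at 0.08 (iv) or 0.25 (po), 0.5, 1, 2 and 6 h; LC/MS/MS quantitation, noncompartmental parameters.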

[12] = Half life in Beagle dog at 0.5 mg/kg, po; type: ADME, organism-based, Canis lupus familiaris; design: dose 0.5 mg/kg, route oral; settings: in vivo
How it was run: (§3)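 Male beagle dogs (10-12 kg), fasted 18 h, three per group; cassette dosing 0.5 mg/kg in 0.5% MC with 3 equiv NaOH (po) or saline with 3 equiv NaOH (iv). Blood taken 0.08 (iv) or 0.25 (po) to 24 h, fed after 4 h; plasma assayed by LC/MS/MS, noncompartmental analysis.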

Mus musculus [13] = experiment: Antiinflammatory activity in Ascaris suum antigen-induced BALB/c AnNCrj mouse asthma model assessed as inhibition of eosinophil infiltration in BAL fluid orally administered twice daily 15 mins before and 8, 24 and 32 hrs after antigen challenge measured 48 hrs after antigen challenge; type: functional, organism-based
How it was run: as §1

Mus musculus [14] = experiment: Toxicity in BALB/c AnNCrj mouse assessed as induction of hepatic injury at 50 mg/kg, iv for 2 days; type: organism-based; design: dose 50 mg/kg, route intravenous; settings: in vivo, 48 h
How it was run: (§4)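 Mice dosed iv at 50 mg/kg or orally at 25 or 200 (mg/kg)/day for 2 days, then assessed for liver injury.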

[15] = AUC in cynomolgus monkey at 0.5 mg/kg, po; type: ADME, organism-based, Macaca fascicularis; design: dose 0.5 mg/kg, route oral; settings: plasma
How it was run: (§5)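 Female cynomolgus monkeys (3.5-4 kg), fasted 18 h, three per group. Dose 0.5 mg/kg, oral as suspension in 0.5% MC or iv in saline with 3 equiv NaOH. Blood sampled from 0.08 (iv) or 0.25 (po) up to 24 h, food after 4 h; plasma LC/MS/MS, noncompartmental analysis.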

[16] = Half life in cynomolgus monkey at 0.5 mg/kg, iv; type: ADME, organism-based, Macaca fascicularis; design: dose 0.5 mg/kg, route intravenous; settings: in vivo
How it was run: as §5

[17] = Clearance in Sprague-Dawley rat at 1 mg/kg, iv; type: ADME, organism-based; design: dose 1 mg/kg, route intravenous; settings: in vivo
How it was run: as §2

[18] = Volume of distribution at steady state in Beagle dog at 0.5 mg/kg, iv; type: ADME, organism-based, Canis lupus familiaris; design: dose 0.5 mg/kg, route intravenous; settings: in vivo, read-out: Vdss
How it was run: as §3

[19] = Oral bioavailability in cynomolgus monkey at 0.5 mg/kg, po; type: ADME, organism-based, Macaca fascicularis; settings: in vivo
How it was run: as §5

[20] = Oral bioavailability in Sprague-Dawley rat at 1 mg/kg, po; type: ADME, organism-based; settings: in vivo
How it was run: as §2

[21] = Clearance in cynomolgus monkey at 0.5 mg/kg, iv; type: ADME, organism-based, Macaca fascicularis; design: dose 0.5 mg/kg, route intravenous; settings: in vivo
How it was run: as §5

[22] = Clearance in Beagle dog at 0.5 mg/kg, iv; type: ADME, organism-based, Canis lupus familiaris; design: dose 0.5 mg/kg, route intravenous; settings: in vivo
How it was run: as §3

[23] = AUC in Sprague-Dawley rat at 1 mg/kg, iv; type: ADME, organism-based; design: dose 1 mg/kg, route intravenous; settings: plasma
How it was run: as §2

[24] = Volume of distribution at steady state in Sprague-Dawley rat at 1 mg/kg, iv; type: ADME, organism-based; design: dose 1 mg/kg, route intravenous; settings: in vivo, read-out: Vdss
How it was run: as §2

[25] = target: T1, Integrin alpha-4/beta-7 (Homo sapiens); experiment: Inhibition of MAdCAM1 binding to integrin alpha4beta7 receptor in human RPMI8866 cells at 16 uM by cell/protein binding assay; type: cell-based
How it was run: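 RPMI8866 human B cells (α4β7+, β1−) at 1.2 × 10⁶/well in HEPES buffer containing BSA, DTPA, Ca, Mg and Mn, mixed with compound (final 10 μg/mL to 1 ng/mL) and Eu-MAdCAM-1 (final 1 nM) for 1 h at room temperature. Free ligand removed by centrifugation and washing; time-resolved fluorescence measured.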

[26] = AUC in Beagle dog at 0.5 mg/kg, iv; type: ADME, organism-based, Canis lupus familiaris; design: dose 0.5 mg/kg, route intravenous; settings: plasma
How it was run: as §3

[27] = AUC in Sprague-Dawley rat at 1 mg/kg, po; type: ADME, organism-based; design: dose 1 mg/kg, route oral; settings: plasma
How it was run: as §2

[28] = target: Intercellular adhesion molecule (ICAM-1), Integrin alpha-L/beta-2 (Homo sapiens) (UniProt P20701+P05362+P05107); experiment: Inhibition of europium labeled human ICAM1 binding to human integrin alphaLbeta2 receptor at 162 uM by protein/protein binding assay; type: protein-complex assay
How it was run: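 Membrane-bound human LFA-1 immobilized at 1 μg/mL overnight at 4 °C, then blocked with BSA. Compound added with 2 nM Eu-labeled human ICAM-1 D1D5-IgG in 5% DMSO and bound for 2 h at room temperature; plates washed and Eu fluorescence read by time-resolved fluorometry.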

[29] = Half life in Beagle dog at 0.5 mg/kg, iv; type: ADME, organism-based, Canis lupus familiaris; design: dose 0.5 mg/kg, route intravenous; settings: in vivo
How it was run: as §3

Mus musculus [30] = experiment: Toxicity in BALB/c AnNCrj mouse assessed as induction of hepatic injury at 200 mg/kg, po for 2 days; type: organism-based; design: dose 200 mg/kg, route oral; settings: in vivo, 48 h
How it was run: as §4

[31] = AUC in cynomolgus monkey at 0.5 mg/kg, iv; type: ADME, organism-based, Macaca fascicularis; design: dose 0.5 mg/kg, route intravenous; settings: plasma
How it was run: as §5

[32] = Half life in cynomolgus monkey at 0.5 mg/kg, po; type: ADME, organism-based, Macaca fascicularis; design: dose 0.5 mg/kg, route oral; settings: in vivo
How it was run: as §5

Cavia porcellus = experiment: Inhibition of acetylcholine chloride-induced bronchial hyperesponsiveness in ovalbumin challenged guinea pig asthma model administered orally 1 hr before and 2.5 hrs after antigen challenge; type: functional
How it was run: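 Hartley guinea pigs (n = 8/group) sensitized with 1% OVA aerosol 10 min/day for 8 days, challenged a week later with 2% OVA aerosol 5 min; metyrapone iv and pyrilamine ip pretreatment. Oral doses 0.8, 2, 5 or 12.5 mg/kg at 1 h before and 2.5 h after challenge. At 22-27.5 h, stepwise ACh aerosol (0.0625-2 mg/mL); PC100ACh from sRaw.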

[33] = AUC in Beagle dog at 0.5 mg/kg, po; type: ADME, organism-based, Canis lupus familiaris; design: dose 0.5 mg/kg, route oral; settings: plasma
How it was run: as §3

[34] = Cmax in cynomolgus monkey at 0.5 mg/kg, po; type: ADME, organism-based, Macaca fascicularis; design: dose 0.5 mg/kg, route oral; settings: in vivo
How it was run: as §5

Mus musculus [35] = experiment: Antiinflammatory activity in Ascaris suum antigen-induced BALB/c AnNCrj mouse asthma model assessed as reduction of acetylcholine chloride-induced bronchial hyperesponsiveness at 12.5 mg/kg, bid administered 15 mins before and 8, 24 and 32 hrs after antigen challenge measured 48 hrs after antigen challenge; type: functional; design: scale not given: the % may be the effect or the level left
How it was run: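 Sensitized/challenged BALB/c AnNCrj mice (Ascaris suum, as in the eosinophil model) dosed po in 0.5% MC/0.03% Tween 80 at 15 min before and 8, 24, 32 h after challenge. At 48 h, pentobarbital-anesthetized, tracheotomized, ventilated mice given ACh injection; lung resistance increase measured.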

[36] = Half life in Sprague-Dawley rat at 1 mg/kg, iv; type: ADME, organism-based; design: dose 1 mg/kg, route intravenous; settings: in vivo
How it was run: as §2

[37] = Half life in Sprague-Dawley rat at 1 mg/kg, po; type: ADME, organism-based; design: dose 1 mg/kg, route oral; settings: in vivo
How it was run: as §2

[38] = Cmax in Beagle dog at 0.5 mg/kg, po; type: ADME, organism-based, Canis lupus familiaris; design: dose 0.5 mg/kg, route oral; settings: in vivo
How it was run: as §3

[39] = Oral bioavailability in Beagle dog at 0.5 mg/kg, po; type: ADME, organism-based, Canis lupus familiaris; settings: in vivo
How it was run: as §3

[40] = target: Integrin alpha-IIb/beta-3 (Homo sapiens) (UniProt P05106+P08514); experiment: Inhibition of integrin alpha2bbeta3 receptor dependent platelet aggregation at 16 uM
How it was run: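 Platelet-rich plasma prepared from citrated blood of two volunteers. Compound in DMSO preincubated with PRP for 2 min at 37 °C, then aggregation induced with collagen; aggregation rate followed for 10 min.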

[41] = Volume of distribution at steady state in cynomolgus monkey at 0.5 mg/kg, iv; type: ADME, organism-based, Macaca fascicularis; design: dose 0.5 mg/kg, route intravenous; settings: in vivo, read-out: Vdss
How it was run: as §5

T2 sequence (P05556 whole entry): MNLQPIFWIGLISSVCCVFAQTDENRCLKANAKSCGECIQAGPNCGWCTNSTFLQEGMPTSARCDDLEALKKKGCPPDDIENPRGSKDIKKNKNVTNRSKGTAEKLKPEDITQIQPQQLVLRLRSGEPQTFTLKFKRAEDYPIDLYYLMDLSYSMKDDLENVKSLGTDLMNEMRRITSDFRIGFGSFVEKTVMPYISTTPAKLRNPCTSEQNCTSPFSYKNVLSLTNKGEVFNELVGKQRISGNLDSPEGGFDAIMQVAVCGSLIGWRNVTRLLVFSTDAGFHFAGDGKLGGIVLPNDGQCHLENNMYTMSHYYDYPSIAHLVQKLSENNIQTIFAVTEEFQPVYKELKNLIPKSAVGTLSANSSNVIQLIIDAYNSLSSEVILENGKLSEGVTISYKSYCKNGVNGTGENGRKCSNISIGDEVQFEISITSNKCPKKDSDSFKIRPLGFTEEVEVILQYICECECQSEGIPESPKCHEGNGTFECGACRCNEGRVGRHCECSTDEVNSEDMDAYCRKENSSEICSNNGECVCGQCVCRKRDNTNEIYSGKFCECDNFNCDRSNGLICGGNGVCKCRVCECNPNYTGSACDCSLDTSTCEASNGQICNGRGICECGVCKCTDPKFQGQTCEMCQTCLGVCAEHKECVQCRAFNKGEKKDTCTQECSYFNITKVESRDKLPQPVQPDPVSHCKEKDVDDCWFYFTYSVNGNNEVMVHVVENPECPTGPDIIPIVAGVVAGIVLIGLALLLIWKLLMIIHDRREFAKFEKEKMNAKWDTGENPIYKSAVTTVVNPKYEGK
T2 sequence (P13612 whole entry): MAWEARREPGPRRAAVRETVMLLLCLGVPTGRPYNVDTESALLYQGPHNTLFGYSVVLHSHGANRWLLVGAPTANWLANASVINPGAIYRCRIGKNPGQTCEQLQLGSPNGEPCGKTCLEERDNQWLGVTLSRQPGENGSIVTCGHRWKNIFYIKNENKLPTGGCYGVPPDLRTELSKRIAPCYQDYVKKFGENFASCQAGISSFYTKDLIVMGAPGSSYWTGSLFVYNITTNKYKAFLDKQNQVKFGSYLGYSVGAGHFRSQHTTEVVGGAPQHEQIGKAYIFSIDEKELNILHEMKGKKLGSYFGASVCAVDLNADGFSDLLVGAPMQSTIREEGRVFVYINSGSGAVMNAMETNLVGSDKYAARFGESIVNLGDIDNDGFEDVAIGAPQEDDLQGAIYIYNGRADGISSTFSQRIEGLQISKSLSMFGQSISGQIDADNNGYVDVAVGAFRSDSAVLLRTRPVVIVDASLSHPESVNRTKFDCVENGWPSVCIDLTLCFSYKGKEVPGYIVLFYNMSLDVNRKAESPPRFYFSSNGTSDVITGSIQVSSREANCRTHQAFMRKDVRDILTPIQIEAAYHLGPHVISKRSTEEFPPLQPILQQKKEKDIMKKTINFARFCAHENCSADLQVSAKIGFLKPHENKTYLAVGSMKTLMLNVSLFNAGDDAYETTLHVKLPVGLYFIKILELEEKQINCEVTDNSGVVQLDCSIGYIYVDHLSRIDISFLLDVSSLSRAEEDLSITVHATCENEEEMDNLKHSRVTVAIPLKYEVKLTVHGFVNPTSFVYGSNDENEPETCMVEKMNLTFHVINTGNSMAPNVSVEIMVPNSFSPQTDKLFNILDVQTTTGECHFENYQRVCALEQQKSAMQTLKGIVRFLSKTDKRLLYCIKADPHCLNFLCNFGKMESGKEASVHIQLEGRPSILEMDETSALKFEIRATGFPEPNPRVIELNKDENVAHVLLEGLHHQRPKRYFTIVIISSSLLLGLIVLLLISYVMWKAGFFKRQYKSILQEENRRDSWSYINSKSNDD

Compound: Cc1ccccc1Nc1nc2ccc(CC(=O)N3C[C@@H](F)C[C@H]3CO[C@H]3CC[C@H](C(=O)O)CC3)cc2o1
- inhibition [1]: 46%
- concentration at 0.25 h [2]: 373 ng/mL
- bioavailability [3]: 24%
- Vd [4]: 0.317 L/kg
- clearance [5]: 12.2 mL/min/kg
- half-life [6]: 0.8 h
- clearance (in vivo): 12.2 mL/min/kg
- IC50 (Integrin alpha-4/beta-1 [7]): 45 nM
- fraction unbound [8]: 0.03
- IC50 (Integrin alpha-4/beta-1 [9]): 2.8 nM

Compound: CO[C@H]1C[C@@H](CO[C@H]2CC[C@H](C(=O)O)CC2)N(C(=O)Cc2cc(Cl)c(NC(=O)c3cn(C)c4ccccc34)cc2Cl)C1
- concentration at 0.25 h [2]: 6150 ng/mL
- inhibition (INH) (Mus musculus [10]): 53%
- Cmax [11]: 385 ng/mL
- half-life [12]: 2 h
- Activity (Mus musculus [13]): Dose-dependent effect
- Activity (Mus musculus [14]): Non-toxic
- AUC [15]: 3480 ng·h/mL
- half-life [16]: 6.3 h
- clearance [17]: 19.3 mL/min/kg
- Vd [18]: 0.164 L/kg
- bioavailability [19]: 68%
- bioavailability [20]: > 100%
- clearance [21]: 1.8 mL/min/kg
- clearance [22]: 1.7 mL/min/kg
- AUC [23]: 865 ng·h/mL
- Vd [24]: 1.22 L/kg
- IC50 (Integrin alpha-4/beta-1 [7]): 93 nM
- inhibition [25]: 41%
- AUC [26]: 6710 ng·h/mL
- AUC [27]: 975 ng·h/mL
- inhibition [28]: 9%
- half-life [29]: 2.1 h
- Activity (Mus musculus [30]): Non-toxic
- AUC [31]: 5140 ng·h/mL
- half-life [32]: 5.5 h
- Activity (Cavia porcellus): Dose-dependent effect
- ED50 (Cavia porcellus; po, read-out: ID50 (the source's name)): 3 mg/kg
- AUC [33]: 6090 ng·h/mL
- Cmax [34]: 431 ng/mL
- Activity (Mus musculus [35]): 83%
- half-life [36]: 1 h
- IC50 (Integrin alpha-4/beta-1 [9]): 5.4 nM
- half-life [37]: 1.5 h
- Cmax [38]: 1590 ng/mL
- bioavailability [39]: 91%
- inhibition [40]: 10%
- Vd [41]: 0.223 L/kg
